Experiments:
HCT-8 = experiment: In vitro cytotoxicity against HCT-8 human colon carcinoma cells.; format: functional; conditions: read-out: ID50 (the source's name)
Summary of the method: (§1)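 Cultured L1210 murine leukemia or HCT-8 human colon carcinoma cells were incubated with drug for 70 h. ID50 is the drug concentration (nM) that reduced cell number to 50% of untreated controls.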

Mus musculus = experiment: In vivo optimal i.p. dose administered on days 1, 5, and 9 after i.p. inoculation of (10E6) P388 leukemia cells.; format: functional
Summary of the method: (§2)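 Mice received 10⁶ P388 leukemia cells i.p. Drug was dissolved in 0.1 mL of 30% v/v ethanol/water and given i.p. on days 1, 5 and 9 after inoculation. The optimal dose is expressed in mg/kg per day.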

L1210 [1] = experiment: In vitro cytotoxicity against L1210 leukemia cells.; format: functional; conditions: Mus musculus, read-out: ID50 (the source's name); summary of the method: as §1
P388 [2] = experiment: Evaluated in vivo against P388 leukemia cells ( percent increase in life span of treated animals over that of control groups of tumor bearing untreated animals.); format: functional, Mus musculus
L1210 [3] = experiment: In vitro cytotoxicity against L1210 leukemia cells; format: functional; conditions: Mus musculus, read-out: ID50 (the source's name); summary of the method: as §1
P388 [4] = experiment: Evaluated in vivo against P388 leukemia cells ( percent increase in life span of treated animals over that of control groups of tumor bearing untreated animals.); k = no activity at all dose levels up to acutely toxic ones; format: functional, organism-based; conditions: Mus musculus; summary of the method: as §2

SMILES	IC50 (HCT-8) [nM]	OD (Mus musculus) [mg/kg/day]	IC50 (L1210 [1]) [nM]	ILS (P388 [2]) [%]	IC50 (L1210 [3]) [nM]	ILS (P388 [4])
Cc1cccc2c(N)c3cccc(C(=O)NCCN(C)C)c3nc12	11	2.6	0.47	107		
CN(C)CCNC(=O)c1ccc(Cl)c2c(N)c3ccccc3nc12	360	8.9	4.8	29		
CN(C)CCNC(=O)c1cccc2c(N)c3ccccc3nc12	66	4.5			15	
COc1ccc2nc3c(C(=O)NCCN(C)C)cccc3c(N)c2c1	600	13.3	670			No activity
COc1cc(C(=O)NCCN(C)C)c2nc3ccccc3c(N)c2c1	32	5.9	2.9	72		
Cc1cccc2nc3c(C(=O)NCCN(C)C)cccc3c(N)c12	250	8.9	340			No activity
Cc1ccc2c(N)c3cccc(C(=O)NCCN(C)C)c3nc2c1	120	2.6		20		
Cc1cc(C(=O)NCCN(C)C)c2nc3ccccc3c(N)c2c1	425	30	590			No activity
COc1cccc2nc3c(C(=O)NCCN(C)C)cccc3c(N)c12	486	45	220			No activity
COc1ccc(C(=O)NCCN(C)C)c2nc3ccccc3c(N)c12	19	8.9	0.55	27		
CN(C)CCNC(=O)c1cccc2c(N)c3ccc(Cl)cc3nc12	245	8.9	105			No activity
CN(C)CCNC(=O)c1cccc2c(N)c3c(Cl)cccc3nc12	360	20	250			No activity
COc1cccc2c(N)c3cccc(C(=O)NCCN(C)C)c3nc12	89	3.9	4.3	81		
CN(C)CCNC(=O)c1cc(Cl)cc2c(N)c3ccccc3nc12	325	20	300			No activity
COc1ccc2c(N)c3cccc(C(=O)NCCN(C)C)c3nc2c1		8.9				No activity
Cc1ccc2nc3c(C(=O)NCCN(C)C)cccc3c(N)c2c1	485	13.3				No activity
CN(C)CCNC(=O)c1cccc2c(N)c3cccc(Cl)c3nc12	33	2.6	2.9	81		
CN(C)CCNC(=O)c1cccc2c(N)c3cc(Cl)ccc3nc12	485	13.3	722			No activity
COc1ccc2c(N)c3ccccc3nc2c1C(=O)NCCN(C)C	780	20	300			No activity

Source: ChEMBL document CHEMBL1123425, “Potential antitumor agents. 46. Structure-activity relationships for acridine monosubstituted derivatives of the antitumor agent N-[2-(dimethylamino)ethyl]-9-aminoacridine-4-carboxamide” (1986)
